From publication PMC7458062 (ACS Infectious Diseases, 2020)

Experiments:
[1] = tested on: P. aeruginosa 18SH strain, blaPDC; format: cell-based; details: Pseudomonas aeruginosa, read-out: MIC of CAZ, P. aer. 18SH blaPDC
Outline: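 CLSI broth microdilution in Mueller-Hinton broth, with inoculum at 6 × 10^4 cfu/mL final. Ceftazidime was tested from 128 to 0.06 μg/mL, with test compound held constant at 4 μg/mL. Plates were incubated overnight at 37 °C and MICs were recorded the next day.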

E. coli DH10B blaCTX-M-9 = format: cell-based; details: Escherichia coli, read-out: MIC of FEP, E. coli, DH10B blaCTX-M-9

Row | Compound | MIC [1] [µg/mL] | MIC (E. coli DH10B blaCTX-M-9) [µg/mL]
1 | CC(C)(O/N=C(\C(=O)N[C@@H]1C(=O)N2C(C(=O)[O-])=C(C[n+]3ccccc3)CS[C@H]12)c1csc(N)n1)C(=O)O [CAZ, ceftazidime] | 64 | –
2 | CO/N=C(\C(=O)N[C@@H]1C(=O)N2C(C(=O)[O-])=C(C[N+]3(C)CCCC3)CS[C@H]12)c1csc(N)n1 [FEP, cefepime] | – | 8
